In test [1] the target is T1, Peroxisome proliferator-activated receptor alpha (Homo sapiens, UniProt Q07869).
T1 sequence (Q07869 whole entry): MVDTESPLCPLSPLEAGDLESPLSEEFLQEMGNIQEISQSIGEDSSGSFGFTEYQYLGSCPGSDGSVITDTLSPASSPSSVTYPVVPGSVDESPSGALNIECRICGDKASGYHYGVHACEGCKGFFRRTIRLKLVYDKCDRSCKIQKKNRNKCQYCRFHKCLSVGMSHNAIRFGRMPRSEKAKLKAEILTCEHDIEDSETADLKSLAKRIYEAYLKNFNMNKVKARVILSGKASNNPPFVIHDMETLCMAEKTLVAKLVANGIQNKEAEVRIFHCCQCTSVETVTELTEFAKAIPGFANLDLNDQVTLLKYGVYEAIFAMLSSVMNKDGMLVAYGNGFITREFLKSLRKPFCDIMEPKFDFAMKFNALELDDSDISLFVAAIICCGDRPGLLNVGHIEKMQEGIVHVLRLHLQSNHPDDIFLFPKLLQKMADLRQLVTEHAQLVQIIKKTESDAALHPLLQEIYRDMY
Description: Agonist activity at PPARalpha receptor expressed in HEK293 cells co-transfected with GAL4 by transactivation assay. The test is classed as functional, cell-based. In outline: (§1)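 GAL4-PPARα chimeric receptor transfected into HEK293 cells; cell-based transactivation (agonist mode). Output is EC50, plus % efficacy relative to the positive control fenofibric acid for PPARα.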

The target in test [2] is T2, Peroxisome proliferator-activated receptor alpha (Homo sapiens) (UniProt Q07869).
T2 sequence (whole entry): T1 sequence (Q07869 whole entry)
Description: Agonist activity at PPARalpha receptor expressed in HEK293 cells co-transfected with GAL4 by transactivation assay relative to […]. The test is classed as functional, cell-based. In outline: as §1

The target in test [3] is T3, Peroxisome proliferator-activated receptor delta (Homo sapiens, UniProt Q03181).
T3 sequence (Q03181 whole entry): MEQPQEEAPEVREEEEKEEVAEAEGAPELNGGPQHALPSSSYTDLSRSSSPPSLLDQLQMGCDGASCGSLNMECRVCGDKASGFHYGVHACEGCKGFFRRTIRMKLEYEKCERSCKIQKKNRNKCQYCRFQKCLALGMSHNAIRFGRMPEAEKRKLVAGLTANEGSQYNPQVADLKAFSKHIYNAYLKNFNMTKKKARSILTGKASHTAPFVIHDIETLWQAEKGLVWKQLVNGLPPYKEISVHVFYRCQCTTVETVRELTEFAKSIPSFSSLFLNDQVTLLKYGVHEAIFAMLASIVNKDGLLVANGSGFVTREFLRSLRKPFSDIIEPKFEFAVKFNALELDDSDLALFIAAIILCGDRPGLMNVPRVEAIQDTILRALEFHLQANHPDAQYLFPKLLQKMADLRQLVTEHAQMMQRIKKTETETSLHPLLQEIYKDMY
Description: Agonist activity at PPARdelta receptor expressed in HEK293 cells co-transfected with GAL4 by transactivation assay. The test is classed as functional, cell-based.

Test [4] has as its target Peroxisome proliferator-activated receptor delta (Homo sapiens) (UniProt Q03181). Briefly: Antagonist activity at PPARdelta co-transfected with GAL4-PPAR fusion protein assessed as inhibition of GW501516-induced response by luciferase reporter gene assay. In general terms: A reporter such as luciferase makes a cellular process visible.
The target of test [5] is T4, Peroxisome proliferator-activated receptor delta (Homo sapiens) (UniProt Q03181).
T4 sequence (whole entry): T3 sequence (Q03181 whole entry)
Briefly: Agonist activity at PPARdelta receptor expressed in HEK293 cells co-transfected with GAL4 at 1 uM by transactivation assay. The test is classed as functional, cell-based.

The target of test [6] is T4, Peroxisome proliferator-activated receptor delta (Homo sapiens). Description: Agonist activity at PPARdelta receptor expressed in HEK293 cells co-transfected with GAL4 at 10 uM by transactivation assay. The test is classed as functional, cell-based.
Test [7] addresses T2, Peroxisome proliferator-activated receptor alpha (Homo sapiens). Briefly: Agonist activity at PPARalpha receptor expressed in HEK293 cells co-transfected with GAL4 up to 10 uM by transactivation assay. It counts as functional, cell-based. In short, it runs like this: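 HEK293 cells transfected with GAL4-PPAR chimeric receptors (PPARα, δ or γ) in a cell-based transactivation assay. Results given as EC50 and % efficacy relative to a subtype positive control: fenofibric acid for PPARα, GW501516 for PPARδ, ciglitazone for PPARγ.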

Test [8] deals with T5, Peroxisome proliferator-activated receptor gamma (Homo sapiens) (UniProt P37231).
T5 sequence (whole entry): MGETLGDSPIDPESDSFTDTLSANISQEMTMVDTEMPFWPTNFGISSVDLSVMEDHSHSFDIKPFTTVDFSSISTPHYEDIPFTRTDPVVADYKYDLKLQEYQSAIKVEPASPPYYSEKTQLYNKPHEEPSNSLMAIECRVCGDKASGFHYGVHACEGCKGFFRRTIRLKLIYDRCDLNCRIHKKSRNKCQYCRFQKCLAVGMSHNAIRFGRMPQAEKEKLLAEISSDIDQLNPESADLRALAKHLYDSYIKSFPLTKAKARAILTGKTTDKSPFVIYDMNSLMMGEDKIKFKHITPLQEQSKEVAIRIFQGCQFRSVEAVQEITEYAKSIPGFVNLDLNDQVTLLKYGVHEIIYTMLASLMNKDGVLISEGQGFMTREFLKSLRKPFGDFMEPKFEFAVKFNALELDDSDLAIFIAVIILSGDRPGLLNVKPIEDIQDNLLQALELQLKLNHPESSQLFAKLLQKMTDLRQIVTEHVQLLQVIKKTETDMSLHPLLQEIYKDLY
Briefly: Agonist activity at PPARgamma receptor expressed in HEK293 cells co-transfected with GAL4 at 10 uM by transactivation assay. It counts as functional, cell-based.

Test [9] concerns the target T2, Peroxisome proliferator-activated receptor alpha (Homo sapiens). Description: (§2) Agonist activity at PPARalpha receptor expressed in HEK293 cells co-transfected with GAL4 at 1 uM by transactivation assay. It counts as functional, cell-based.
Test [10] addresses T6, Peroxisome proliferator-activated receptor gamma (Homo sapiens, UniProt P37231).
T6 sequence (P37231 whole entry): T5 sequence (whole entry)

The target in test [11] is T5, Peroxisome proliferator-activated receptor gamma (Homo sapiens). Briefly: Antagonist activity at PPARgamma co-transfected with GAL4-PPAR fusion protein assessed as inhibition of TIPP703-induced response up to 10 uM by luciferase reporter gene assay. It counts as functional. In short, it runs like this: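 Cells expressing GAL4-PPARα or GAL4-PPARγ chimeras were stimulated with the agonist TIPP-703, with or without co-treatment at 0.1, 1 or 10 µM. Antagonism was read as dose-dependent reduction of the induced transactivation signal.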

Test [12] addresses T1, Peroxisome proliferator-activated receptor alpha. Described as §2. The test is classed as functional, cell-based.
For test [13], the target named is T2, Peroxisome proliferator-activated receptor alpha (Homo sapiens). Briefly: Antagonist activity at PPARalpha co-transfected with GAL4-PPAR fusion protein assessed as inhibition of TIPP703-induced response up to 10 uM by luciferase reporter gene assay. It counts as functional. In outline:
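Antagonist mode in the GAL4-PPAR chimera system. Cells were stimulated with the agonist TIPP-703, with or without three added test concentrations. Inhibition of the agonist-elicited reporter signal was assessed for dose dependence.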

Test [14] addresses T3, Peroxisome proliferator-activated receptor delta. Description: Antagonist activity at PPARdelta co-transfected with GAL4-PPAR fusion protein assessed as inhibition of GW-501516-induced response by luciferase reporter gene assay. It counts as functional.
The target in test [15] is T6, Peroxisome proliferator-activated receptor gamma. Description: Agonist activity at PPARgamma receptor expressed in HEK293 cells co-transfected with GAL4 by transactivation assay.

Each structure is given as a SMILES string. Active and inactive are the calls of the source. No cut-off for these calls is given here.

As usually defined, the EC50 is the concentration giving half of the maximal effect. The low end stands for greater potency, the high end for weaker potency. In the case of `CCCCOc1ccc(-c2cc(C(=O)O)ccc2C)cc1CNC(=O)c1ccc(C(F)(F)F)cc1F`, the EC50 in test [1] is 570 nM; in [3] it was 4.9 nM. The Efficacy in [2] came out at 100%.

For `CCCCOc1ccc(-c2ccc(C(=O)O)o2)cc1CNC(=O)c1ccc(C(F)(F)F)cc1F`, the outcome in test [4], in test [5], in test [6], in test [7], in test [8] and in test [9] was inactive.

For the compound `CCCCOc1ccc(-c2cccc(C(=O)O)c2C)cc1CNC(=O)c1ccc(C(F)(F)F)cc1F`, the figures for the EC50 in [1] and in [3] were 130 nM and 1.6 nM, respectively. In test [2], this compound had an Efficacy of 100%.

Broadly, the IC50 is the concentration at which inhibition is half-maximal. For `CCCCOc1ccc(-c2ccc(C(=O)O)cc2C)cc1CNC(=O)c1ccc(C(F)(F)F)cc1F`, the IC50 in test [10] amounted to 10 nM. For the same compound, the outcome in test [9] was inactive.

`CCCCOc1ccc(-c2ccc(C(=O)O)nc2)cc1CNC(=O)c1ccc(C(F)(F)F)cc1F`: the EC50 in test [3] stood at 400 nM. In test [9], the result was inactive.

Consider `CCCCOc1ccc(-c2ccccc2C(=O)O)cc1CNC(=O)c1ccc(C(F)(F)F)cc1F`, for which the outcome in test [4], in test [5], in [7], in test [8] and in test [9] was inactive.

The compound `CCCCOc1ccc(-c2ccc(C(=O)O)cc2F)cc1CNC(=O)c1ccc(C(F)(F)F)cc1F` gave an EC50 in test [3] of 53 nM. In test [9], the result was inactive.

Take `CCCCOc1ccc(-c2ccc(C(=O)O)c(C)c2)cc1CNC(=O)c1ccc(C(F)(F)F)cc1F`: the EC50 in [1] stood at 3000 nM; in test [3], 45 nM. Besides, in test [2], the Efficacy came to 100%.

As to `CCCCOc1ccc(-c2ccc(C(=O)O)cn2)cc1CNC(=O)c1ccc(C(F)(F)F)cc1F`, the outcome in test [4], in test [5], in test [6], in test [7], in test [8] and in [9] was inactive.

On to `CCCCOc1ccc(-c2ccc(C(=O)O)cc2)cc1CNC(=O)c1ccc(C(F)(F)F)cc1F`, for which the outcome in [7], in test [11], in [8] and in [13] was inactive. Besides, the EC50 was 170 nM in test [3] and “Not Active” in [12]. For the same compound, the IC50 in [14] came out at 68 nM.

Take `CCCCOc1ccc(-c2cccc(C(=O)O)c2)cc1CNC(=O)c1ccc(C(F)(F)F)cc1F`: the EC50 in test [1] is 790 nM; in test [3], 29 nM. The compound further gave an Efficacy in test [2] of 100%.

On to `CCCCOc1ccc(C[C@H](CC)C(=O)O)cc1CNC(=O)c1ccc(C(F)(F)F)cc1F`, for which the EC50 in test [1] amounted to 240 nM; in [15], 1400 nM; in test [3], 0.72 nM.

With `CCCCOc1ccc(-c2ccc(C)c(C(=O)O)c2)cc1CNC(=O)c1ccc(C(F)(F)F)cc1F`, the EC50 in [1] was 120 nM; in [3], 14 nM. In test [2], this compound came in with an Efficacy of 100%.

The values are drawn from ChEMBL document CHEMBL1154383, “Novel biphenylcarboxylic acid peroxisome proliferator-activated receptor (PPAR) delta selective antagonists” (Bioorg Med Chem Lett, 2009).
